Test results taken from ChEMBL document CHEMBL1641445, “Synthesis, antiprotozoal, antimicrobial, β-hematin inhibition, cytotoxicity and methemoglobin (MetHb) formation activities of bis(8-aminoquinolines)” (Bioorg Med Chem, 2011).
pIC50: −log10 of the molar value. Active and inactive are the calls of the source. The calls are words filed in the database; no cut-off is given here.

Columns and labels:
[1] = Hematotoxicity against RBC assessed as formation of methemoglobin at 20 ug/ml relative to control; type: cell-based; conditions: erythrocyte
In short: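 Metabolism-linked methemoglobin toxicity in vitro. Percent MetHb formation was determined at 20 µg/mL of compound relative to vehicle control.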

Plasmodium falciparum [2] = assay: Antimalarial activity against chloroquine-resistant Plasmodium falciparum W2 by LDH assay; type: functional, organism-based; conditions: Plasmodium falciparum, W2; read-out: IC50
In short: (§1)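 Antiplasmodial activity was measured in vitro against P. falciparum blood-stage cultures. Read-out was parasite lactate dehydrogenase (LDH) activity, with IC50 values expressed in µg/mL. The same protocol was used for the D6 and W2 strains.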

Vero = assay: Cytotoxicity against african green monkey Vero cells up to 10 ug/ml by neutral red assay; type: cell-based; conditions: chlorocebus sabaeus
In short: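 Vero (monkey kidney) cells were exposed up to a highest concentration of 10 µg/mL. Viability was read by neutral red uptake.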

[3] = Inhibition of beta-hematin formation; type: functional
Leishmania donovani = assay: Antileishmanial activity against promastigotes of Leishmania donovani by alamar blue assay; type: functional, organism-based; conditions: Leishmania donovani; for IC50: read-out: IC50
Plasmodium berghei [4] = assay: Antimalarial activity against Plasmodium berghei infected in mouse assessed as negative parasitemia level at 100 mg/kg, po qd for 4 days measured up to 7 days; type: functional, organism-based; parameters: dose 100 mg/kg
In short: (§2)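 Mice infected with P. berghei (sensitive strain), 6 per group, dosed orally at 10–100 mg/kg/day × 4. Suppression meant negative parasitemia in all treated animals up to D+7. Survivors were counted at D+60.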

Staphylococcus aureus [5] = assay: Antibacterial activity against Staphylococcus aureus by CLSI method; type: functional, organism-based
Staphylococcus aureus [6] = assay: Antibacterial activity against methicillin-resistant Staphylococcus aureus ATCC 43300 by CLSI method; type: functional, organism-based
In short: (§3)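 Broth dilution method (NCCLS M7-A5). […] MIC is the lowest concentration allowing no detectable growth. MBC is the lowest concentration killing the organism. Highest test concentration was 20 µg/mL.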

[7] = system: Mycobacterium intracellulare; assay: Antibacterial activity against Mycobacterium intracellular ATCC 23068 by CLSI method; type: functional, organism-based
[8] = system: Mycobacterium intracellulare; assay: Antibacterial activity against Mycobacterium intracellular ATCC 23068 at 20 ug/ml by CLSI method; type: functional, organism-based
Candida albicans [9] = assay: Antifungal activity against Candida albicans ATCC 90028; type: functional, organism-based
Candida albicans [10] = assay: Antifungal activity against Candida albicans ATCC 90028 at 20 ug/ml; type: functional, organism-based
Cryptococcus neoformans [11] = assay: Antifungal activity against Cryptococcus neoformans ATCC 90113; type: functional, organism-based
Aspergillus fumigatus = assay: Antifungal activity against Aspergillus fumigatus ATCC 90906 at 20 ug/ml; type: functional, organism-based
Nakaseomyces glabratus = assay: Antifungal activity against Candida glabrata at 20 ug/ml; type: functional, organism-based
Pichia kudriavzevii = assay: Antifungal activity against Candida krusei at 20 ug/ml; type: functional, organism-based
Plasmodium falciparum [12] = assay: Antimalarial activity against chloroquine-sensitive Plasmodium falciparum D6 by LDH assay; type: functional, organism-based; conditions: Plasmodium falciparum, D6; read-out: IC50; in short: as §1
Cryptococcus neoformans [13] = assay: Antifungal activity against Cryptococcus neoformans ATCC 90113 at 20 ug/ml; type: functional, organism-based
Plasmodium berghei [14] = assay: Antimalarial activity against Plasmodium berghei infected in mouse assessed as negative parasitemia level at 10 mg/kg, po qd for 4 days measured up to 7 days; type: functional, organism-based; parameters: dose 10 mg/kg; in short: as §2
Plasmodium berghei [15] = assay: Antimalarial activity against Plasmodium berghei infected in mouse assessed as complete elimination of malaria parasites from animals at 25 mg/kg, po qd for 4 days measured up to 60 days; type: functional, organism-based; parameters: dose 25 mg/kg
In short: (§4)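 Rodent P. berghei (sensitive strain) blood-schizontocidal model, 6 mice per group. Compounds were given orally once daily for 4 days at 10, 25, 50 or 100 mg/kg/day. Cure meant complete parasite elimination with survival to day D+60.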

Plasmodium berghei [16] = assay: Antimalarial activity against Plasmodium berghei infected in mouse assessed as complete elimination of malaria parasites from animals at 50 mg/kg, po qd for 4 days measured up to 60 days; type: functional, organism-based; parameters: dose 50 mg/kg; in short: as §4
Plasmodium berghei [17] = assay: Antimalarial activity against Plasmodium berghei infected in mouse assessed as complete elimination of malaria parasites from animals at 100 mg/kg, po qd for 4 days measured up to 60 days; type: functional, organism-based; parameters: dose 100 mg/kg; in short: as §4
Staphylococcus aureus [18] = assay: Antibacterial activity against methicillin-resistant Staphylococcus aureus ATCC 43300 at 20 ug/ml by CLSI method; type: functional, organism-based; in short: as §3

## COc1cc(NC(C)CCCNC(=O)NC(CCCCN)C(=O)NCCCC(C)Nc2cc(OC)cc3ccc(C(C)(C)C)nc23)c2nc(C(C)(C)C)ccc2c1.Cl (single isomer, unassigned)
[1]
  Methemoglobin formation: 2.25%
Plasmodium falciparum [2]
  IC50: 1.3 µg/mL
Vero
  Activity: Non-toxic
[3]
  pIC50: 4.35
Leishmania donovani
  IC90: 36 µg/mL
  IC50: 21 µg/mL
Plasmodium berghei [4]
  Activity: Active
Staphylococcus aureus [5]
  IC50: 2.58 µg/mL
  MBC: 5 µg/mL
  MIC: 5 µg/mL
Staphylococcus aureus [6]
  IC50: 1.97 µg/mL
  MBC: 5 µg/mL
  MIC: 5 µg/mL
[7]
  IC50: 7.12 µg/mL
  MIC: 20 µg/mL
[8]
  MBC: inactive
Candida albicans [9]
  IC50: 17.9 µg/mL
  MIC: 20 µg/mL
Candida albicans [10]
  MFC: inactive
Cryptococcus neoformans [11]
  IC50: 6.45 µg/mL
  MFC: 10 µg/mL
  MIC: 10 µg/mL
Aspergillus fumigatus
  Activity: inactive
Nakaseomyces glabratus
  Activity: inactive
Pichia kudriavzevii
  Activity: inactive

## COc1cc(NC(C)CCCNC(=S)NCCCC(C)Nc2cc(OC)cc3cccnc23)c2ncccc2c1.Cl.Cl (configuration not stated)
[1]
  Methemoglobin formation: 3.7%
Plasmodium falciparum [12]
  IC50: 2.3 µg/mL
Plasmodium falciparum [2]
  IC50: 2.4 µg/mL
Vero
  Activity: Non-toxic
[3]
  pIC50: < 3.00
Leishmania donovani
  IC90: 20 µg/mL
  IC50: 4 µg/mL
Staphylococcus aureus [6]
  IC50: 3 µg/mL
  MBC: 10 µg/mL
  MIC: 5 µg/mL
[7]
  IC50: 4.5 µg/mL
Candida albicans [9]
  IC50: 10 µg/mL
Candida albicans [10]
  MFC: inactive
Cryptococcus neoformans [13]
  MFC: inactive
  MIC: inactive
Cryptococcus neoformans [11]
  IC50: 15 µg/mL
Aspergillus fumigatus
  Activity: inactive
Nakaseomyces glabratus
  Activity: inactive
Pichia kudriavzevii
  Activity: inactive

## COc1cc(NC(C)CCCNCCNCCNCCCC(C)Nc2cc(OC)cc3cccnc23)c2ncccc2c1.Cl.Cl (configuration not stated)
[1]
  Methemoglobin formation: 8.4%
Plasmodium falciparum [12]
  IC50: 2.6 µg/mL
Plasmodium falciparum [2]
  IC50: 1.5 µg/mL
Vero
  Activity: Non-toxic
[3]
  pIC50: 3.74
Plasmodium berghei [14]
  Activity: Active
Leishmania donovani
  IC90: 27 µg/mL
Plasmodium berghei [15]
  Activity: Active
Plasmodium berghei [16]
  Activity: Active
Plasmodium berghei [17]
  Activity: Active
[7]
  IC50: 10 µg/mL
  MBC: 20 µg/mL
  MIC: 20 µg/mL
Staphylococcus aureus [18]
  IC50: Not Active
  MBC: inactive
  MIC: inactive
Candida albicans [10]
  IC50: Not Active
  MFC: inactive
  MIC: inactive
Cryptococcus neoformans [11]
  IC50: 15 µg/mL
  MFC: 20 µg/mL
  MIC: 20 µg/mL
Aspergillus fumigatus
  Activity: inactive
Nakaseomyces glabratus
  Activity: inactive
Pichia kudriavzevii
  Activity: inactive

## COc1cc(NC(C)CCCNC(=O)N[C@H](CCCN)C(=O)NCCCC(C)Nc2cc(OC)cc3ccc(C(C)(C)C)nc23)c2nc(C(C)(C)C)ccc2c1.Cl (some centres not stated)
[1]
  Methemoglobin formation: 2.3%
Plasmodium falciparum [2]
  IC50: 0.3 µg/mL
Vero
  Activity: Non-toxic
[3]
  pIC50: 4.97
Plasmodium berghei [14]
  Activity: Active
Leishmania donovani
  IC90: 34 µg/mL
  IC50: 20 µg/mL
Plasmodium berghei [15]
  Activity: Active
Plasmodium berghei [16]
  Activity: Active
Plasmodium berghei [17]
  Activity: Active
Staphylococcus aureus [5]
  IC50: 2.73 µg/mL
  MBC: 5 µg/mL
  MIC: 5 µg/mL
Staphylococcus aureus [6]
  IC50: 1.78 µg/mL
  MBC: 5 µg/mL
  MIC: 5 µg/mL
[7]
  IC50: 10 µg/mL
  MIC: 20 µg/mL
[8]
  MBC: inactive
Candida albicans [9]
  IC50: > 20 µg/mL
Candida albicans [10]
  MFC: inactive
  MIC: inactive
Cryptococcus neoformans [11]
  IC50: 9.97 µg/mL
  MFC: 20 µg/mL
Aspergillus fumigatus
  Activity: inactive
Nakaseomyces glabratus
  Activity: inactive
Pichia kudriavzevii
  Activity: inactive

## COc1cc(NC(C)CCCNCOC(=O)NCCCC(C)Nc2cc(OC)cc3cccnc23)c2ncccc2c1.Cl.Cl (configuration not stated)
[1]
  Methemoglobin formation: 5.3%
Plasmodium falciparum [12]
  IC50: 2.6 µg/mL
Vero
  Activity: Non-toxic
[3]
  pIC50: 4.00
Leishmania donovani
  IC90: 38 µg/mL
  IC50: 20 µg/mL
Plasmodium berghei [4]
  Activity: Active
Candida albicans [10]
  IC50: Not Active
  MFC: inactive
  MIC: inactive
Cryptococcus neoformans [11]
  IC50: 4.5 µg/mL
  MFC: 5 µg/mL
  MIC: 5 µg/mL
Aspergillus fumigatus
  Activity: inactive
Nakaseomyces glabratus
  Activity: inactive
Pichia kudriavzevii
  Activity: inactive
